SKKanGAS inh: inhibitors of SKKanGAS S. pyogenes growth in kanamycin (SK-promoter or general growth effect); BacTiter-Glo, 6 h; inhibition, % at 7.5 µM; actives 1.3% (n = 300,000); AID 1662;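 active means mean replicate score, as percent of positive control median, at least 50; inconclusive means mean below 50 but one replicate at or above 50; inactive means mean and every replicate below 50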;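 further: strain carries kanamycin resistance gene driven by streptokinase promoter and grows in 40 µg/ml kanamycin; loss of luminescence reflects streptokinase promoter inhibition or plain growth inhibition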
Beta cell apopt: beta cell apoptosis inhibition. INS-1E cytokine-induced death, ATP luminescence, 48 h; percent of positive-control rescue, neutral wells zero. protection from apoptosis, % (concentration not given with the values). actives 0.8% (n = 300,000). AID 435005;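 active means Every replicate reaches about 75%, or at least half do and their mean reaches it too, limit read from the data; inconclusive means At least half of replicates reach the limit but their mean does not; inactive means Under half of replicates reach the limit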;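 further: higher means more ATP so stronger rescue from cytokine killing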
UPR CHOP act: apoptotic UPR (CHOP) activation | CHO-CHOP luciferase reporter, luminescence; percent of tunicamycin response over DMSO baseline | activation, % at 10 µM | actives 0.34% (n = 330,000);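 active means at 10 µM dose, activation of 40% or more, normalized to positive control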
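Material: CHO-CHOP cells, stable luciferase reporter of PERK-eIF2a-CHOP signalling; quantity: 500 reporter cells seeded per well; buffer or medium: F12 medium containing 10% fetal bovine serum; compound: one dose, 10 µM in 0.5% DMSO; incubation: 6 h compound treatment, 37 °C; measured by: Steady-Glo luciferase luminescence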
Mdm2 MdmX PPI: disrupts the human Mdm2-MdmX interaction; O15151+Q00987; SaOS-2 split-luciferase Mdm2/MdmX complementation, luminescence; inhibition, % at 8 µM; actives 3% (n = 330,000); AID 485346;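 active means inhibition of at least 50% at 8 µM in the primary screen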
UPR XBP1 act: adaptive UPR (XBP1) activation; CHO-XBP1 luciferase reporter, IRE1-XBP1 UPR activation, luminescence; percent of tunicamycin response, DMSO as zero; activation, % at 20 µM; actives 0.33% (n = 330,000); AID 463104;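 active means versus positive control, 20 µM dose yields 30% or more activation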
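Material: CHO-XBP1 cells stably carrying IRE1-XBP1-driven luciferase reporter | Medium: F12 with 10% serum | Compound dosing: 20 µM single concentration, DMSO 1% | Incubation: Overnight seeding at 37 °C, 6 h compound treatment at 37 °C | Detection: Steady-Glo luminescence read | Read-out basis: % activation of reporter signal versus tunicamycin and DMSO controls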
CSC inhib: cancer stem cell inhibition; cancer stem cell-like cells viability, luminescence; inhibition, % at 7.5 µM; actives 1.1% (n = 300,000); AID 2717; in the data active means inhibition above about 75%; inconclusive means no clear call, values can overlap the other calls; tested in HMLE shEcad cells
Mdm2 MdmX conf: human Mdm2/MdmX binding inhibition, confirmed. actives 55% (n = 10,000). inhibition, % at 8 µM. shares compounds with Mdm2 MdmX PPI. luminescent assay. AID 489028; in the data active means inhibition above about 40%
Full FLuc ctr: full-length luciferase inhibition in Mdm2/MdmX counter-screen. shares compounds with Mdm2 MdmX PPI. SaOS-2 full-length luciferase counterscreen, luminescence. inhibition, % at 8 µM. actives 77% (n = 6,200). AID 504607;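 active means mean inhibition at 8 µM reaching about 37%, which flags the compound as non-specific, limit read from the data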;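 further: p53-null SaOS-2 cells with luciferase driven by a doxycycline-inducible promoter; compound on cells about two nights before reading with doxycycline added after day one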
Large screens that a line does not name were inactive (follow-up assays come after a bar, where shown). The list is not random: actives were taken first. Their share in the collection is about 4.8%.

Cc1cccc(NC(=O)Nc2cnccn2)c1C	none
Cc1ccc(O)c(C(=O)c2cnc3c(c2)CN(C)C(=O)N3)c1	Mdm2 MdmX PPI 63 | Mdm2 MdmX conf 49 | Full FLuc ctr 56
CCOc1nc(Nc2ccc(OC)cc2)nc(N2CCOCC2)n1	none
CCn1c2ccccc2c2cc(CNCc3ccc(OC)cc3OC)ccc21	Mdm2 MdmX PPI 100 | Mdm2 MdmX conf 60 | Full FLuc ctr 54
COc1ccc(S(=O)(=O)Cc2ccc(C(=O)N3CCN(c4cccc(C)c4C)CC3)o2)cc1	Mdm2 MdmX PPI 63 (no result: Beta cell apopt) | Mdm2 MdmX conf 61 | Full FLuc ctr 47
CCc1ccc(N(CC)C(=O)c2ccc3c(Cl)c4c(nc3c2)CCC4)cc1	Mdm2 MdmX PPI 56 (no result: CSC inhib) | Mdm2 MdmX conf inactive
Cc1ccc(C)c(N=Nc2ccc(O)c3ncccc23)c1	SKKanGAS inh 91.6, Beta cell apopt 88.0, Mdm2 MdmX PPI 97.0, CSC inhib 103.4 | Mdm2 MdmX conf 96.3 | Full FLuc ctr 50.6
Cc1ccccc1CS(=O)(=O)c1nnc([C@H](Cc2ccccc2)NC(=O)OC(C)(C)C)o1	Beta cell apopt 93, Mdm2 MdmX PPI 100, CSC inhib 99 | Mdm2 MdmX conf 53 | Full FLuc ctr inactive
COC(=O)c1ccc(NC(=O)CCN2C(=O)C3C4CCC(C4)C3C2=O)cc1 (stereo not drawn)	none
CCOC(=O)c1c(C)[nH]c(C(=O)OCC(=O)Nc2ccc(Cl)cn2)c1C	none (no result: SKKanGAS inh)
Cc1nc(N)sc1C(=O)N/N=C/c1ccccc1[N+](=O)[O-]	none
CC(C)(C)N(Cc1ccccc1)C(=O)COC(=O)/C=C/c1ccc2c(c1)OCO2	none (no result: SKKanGAS inh, CSC inhib)
Cc1c(C(=O)N2CCN(c3ccc(F)cc3)CC2)sc2ncnc(N3CCN(c4ccccn4)CC3)c12	Mdm2 MdmX PPI 52.8 | Mdm2 MdmX conf inactive | Full FLuc ctr 61.5
O=C(COC(=O)c1cccnc1Cl)Nc1cc(S(=O)(=O)N2CCCCCC2)ccc1Cl	none (no result: SKKanGAS inh, Beta cell apopt, CSC inhib)
CN1CCN(c2ccc(Cl)cc2NC(=O)c2ccc(S(=O)(=O)N3CCCCCC3)cc2)CC1	Mdm2 MdmX PPI 67.2 | Mdm2 MdmX conf inactive | Full FLuc ctr 71.7
O=c1[nH]nc(Cc2ncc(C(F)(F)F)cc2Cl)c2ccccc12	none
CC[C@]12c3[nH]c4ccc(Cl)cc4c3CCN1C(=O)[C@@H](CC(=O)NCC13CC4CC(CC(C4)C1)C3)C[C@@H]2C(=O)N1CCN(C(=O)c2ccco2)CC1	Mdm2 MdmX PPI 87 (no result: SKKanGAS inh, Beta cell apopt, CSC inhib) | Mdm2 MdmX conf 41 | Full FLuc ctr 38
CCOc1cc(/C=N/NC(=O)C(N)=O)cc(Br)c1O	none
O=C(Cc1ccc(F)cc1)Nc1nc(-c2ccc(F)cc2)cs1	none
c1ccc2c(-c3nnc4n3CCCCC4)cc(-c3ccncc3)nc2c1	none (no result: Beta cell apopt)
COc1ccccc1NC(=O)CCNS(=O)(=O)c1ccc2c(c1)CC(C)N2C(=O)C1CC1 (stereo not drawn)	none (no result: Beta cell apopt)
COc1ccc(CN(C(=O)c2cc3ccccc3oc2=O)C2CCS(=O)(=O)C2)cc1OC (stereo not drawn)	none (no result: CSC inhib)
CCCCCCCC(=O)NNC(=O)Cc1ccccc1	none
Cn1cc(CN2CCCCC2CO)c(-c2ccc(Oc3ccccc3)cc2)n1 (stereo not drawn)	none (no result: SKKanGAS inh)
CC(=O)Nc1ccc(S(=O)(=O)Oc2ccc3c(c2)C(C)=CC(C)(C)N3)cc1	Mdm2 MdmX PPI 98 | Mdm2 MdmX conf 79 | Full FLuc ctr inactive
COC(=O)COc1ccc(S(=O)(=O)Nc2ccc3c(c2)OCO3)cc1Cl	Mdm2 MdmX PPI 52.4 | Mdm2 MdmX conf inactive
FC(F)(F)c1cc(CCN2C(=S)NC[C@@H]2Cc2ccccc2)cc(C(F)(F)F)c1	none
CC(=O)c1ccc(OCC(=O)N2CCCC2c2ccc3c(c2)OCCCO3)cc1 (stereo not drawn)	none (no result: SKKanGAS inh)
COc1ccccc1C/C(N)=N/OC(=O)c1cccs1	Mdm2 MdmX PPI 50.5 (no result: Beta cell apopt, CSC inhib) | Mdm2 MdmX conf inactive

Bioassay records: PubChem, several laboratories
